ChEMBL document CHEMBL3243991, “Antiinflammatory agents. 1. Synthesis and antiinflammatory activity of 2-amino-3-benzoylphenylacetic acid” (J Med Chem, 1979)

How the values were obtained:
Rattus norvegicus [1] = test: Antiinflammatory activity in fasted male rat assessed as decrease in carrageenan-induced pleural fluid at 10 mg/kg, po after 5 hrs by Evans blue carrageenan pleural effusion assay relative to control; assay type: functional
Method in brief: (§1)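 Evans blue carrageenan pleural effusion assay, run by sequential analysis. Screened first at 316 mg/kg orally alongside acetylsalicylic acid at the same dose; active agents were retested in 6 rats at one or two doses against phenylbutazone. Given by gavage (10 mL/kg) in water with 0.5% Tween 80. Pleural fluid measured in mL ± SD; % decrease taken versus vehicle control.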

Rattus norvegicus [2] = test: Antiinflammatory activity in fasted male rat assessed as decrease in carrageenan-induced pleural fluid at 50 mg/kg, po after 5 hrs by Evans blue carrageenan pleural effusion assay relative to control; assay type: functional; method in brief: as §1
Rattus norvegicus [3] = test: Antiinflammatory activity in fasted male rat assessed as decrease in carrageenan-induced pleural fluid at 100 mg/kg, po after 5 hrs by Evans blue carrageenan pleural effusion assay relative to control; assay type: functional; method in brief: as §1
Rattus norvegicus [4] = test: Antiinflammatory activity in fasted male rat assessed as decrease in carrageenan-induced pleural fluid at 316 mg/kg, po after 5 hrs by Evans blue carrageenan pleural effusion assay relative to control; assay type: functional; method in brief: as §1
Liver microsome = test: Drug metabolism in rat liver microsomes assessed as recovery as total extract radioactivity by TLC; assay type: ADME
Method in brief: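 14C-labeled substrate (10 mg) was sonicated into 30 mL of 0.1 M Na+/K+ phosphate buffer, pH 7.4. The mixture was extracted with three portions of ether, extract radioactivity recovery was determined, and TLC was run immediately (acetone/CHCl3 2:98).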

Rattus norvegicus [5] = test: Toxicity in adjuvant-induced arthritis Lewis Wistar rat model assessed as change in 11 day weight at 0.03 mg/kg, po treated once daily on days 18 to 22 and […]; assay type: organism-based; design: dose 0.03 mg/kg, route oral; conditions: in vivo, 264 h
Method in brief: (§2)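 Therapeutic regimen in the adjuvant-induced arthritic rat model: compound given once daily on days 18-22 and 25-28. Dosed by gavage (10 mL/kg) as a solution or suspension in water containing 0.5% Tween 80. Groups of 8 rats (one group of 7), with vehicle-dosed negative and positive controls. Injected- and uninjected-foot edema (mL ± SD) and body-weight change (g ± SD) recorded over 11 days; p < 0.05 flagged.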

Rattus norvegicus [6] = test: Antiinflammatory activity against adjuvant-induced arthritis in Lewis Wistar rat assessed as change in 11 day edema volume in adjuvant injected foot at 3.16 mg/kg, po treated […]; assay type: functional
Rattus norvegicus [7] = test: Antiinflammatory activity against adjuvant-induced arthritis in Lewis Wistar rat assessed as change in 11 day edema volume in adjuvant uninjected foot at 0.03 mg/kg, po treated once daily on days 18 to 22 and […]; assay type: functional; method in brief: as §2
Rattus norvegicus [8] = test: Toxicity in adjuvant-induced arthritis Lewis Wistar rat model assessed as change in 11 day weight at 0.316 mg/kg, po treated once daily on days 18 to 22 and […]; assay type: organism-based; design: dose 0.316 mg/kg, route oral; conditions: in vivo, 264 h; method in brief: as §2
Rattus norvegicus [9] = test: Antiinflammatory activity against adjuvant-induced arthritis in Lewis Wistar rat assessed as change in 11 day edema volume in adjuvant injected foot at 0.316 mg/kg, po treated once daily on days 18 to 22 and […]; assay type: functional; method in brief: as §2
Rattus norvegicus [10] = test: Antiinflammatory activity against adjuvant-induced arthritis in Lewis Wistar rat assessed as potency in adjuvant injected foot treated po once daily on days 18 to 22 and 25 to 28 relative to phenylbutazone
Rattus norvegicus [11] = test: Toxicity in adjuvant-induced arthritis Lewis Wistar rat model assessed as change in 11 day weight at 3.16 mg/kg, po treated once daily on days 18 to 22 and […]; assay type: organism-based; design: dose 3.16 mg/kg, route oral; conditions: in vivo, 264 h; method in brief: as §2
Rattus norvegicus [12] = test: Antiinflammatory activity in fasted male rat assessed as decrease in carrageenan-induced pleural fluid at 4 mg/kg, po after 5 hrs by Evans blue carrageenan pleural effusion assay relative to control; assay type: functional; conditions: for inhibition in vivo at 4 mg/kg: Rattus norvegicus, Pleural fluid, po, 5 h; method in brief: as §1
Rattus norvegicus [13] = test: Antiinflammatory activity against adjuvant-induced arthritis in Lewis Wistar rat assessed as change in 11 day edema volume in adjuvant injected foot at 0.03 mg/kg, po treated once daily on days 18 to 22 and 25 to 28
Rattus norvegicus [14] = test: Antiinflammatory activity against adjuvant-induced arthritis in Lewis Wistar rat assessed as potency in adjuvant uninjected foot treated po once daily on days 18 to 22 and 25 to 28 relative to phenylbutazone
Rattus norvegicus [15] = test: Antiinflammatory activity against adjuvant-induced arthritis in Lewis Wistar rat assessed as change in 11 day edema volume in adjuvant uninjected foot at 0.316 mg/kg, po treated once daily on days 18 to 22 and […]; assay type: functional; method in brief: as §2
Rattus norvegicus [16] = test: Antiinflammatory activity in fasted male rat assessed as decrease in carrageenan-induced pleural fluid at 0.8 mg/kg, po after 5 hrs by Evans blue carrageenan pleural effusion assay relative to control; assay type: functional; conditions: for inhibition in vivo at 0.8 mg/kg: Rattus norvegicus, Pleural fluid, po, 5 h; method in brief: as §1
Rattus norvegicus [17] = test: Antiinflammatory activity against adjuvant-induced arthritis in Lewis Wistar rat assessed as change in 11 day edema volume in adjuvant uninjected foot at 3.16 mg/kg, po treated once daily on days 18 to 22 and […]; assay type: functional; method in brief: as §2
Rattus norvegicus [18] = test: Antiinflammatory activity in fasted male rat assessed as decrease in carrageenan-induced pleural fluid at 60 mg/kg, po after 5 hrs by Evans blue carrageenan pleural effusion assay relative to control; assay type: functional; method in brief: as §1
Rattus norvegicus [19] = test: Antiinflammatory activity in fasted male rat assessed as decrease in carrageenan-induced pleural fluid at 300 mg/kg, po after 5 hrs by Evans blue carrageenan pleural effusion assay relative to control; assay type: functional; method in brief: as §1
Rattus norvegicus [20] = test: Toxicity in adjuvant-induced arthritis Lewis Wistar rat model assessed as change in 11 day weight at 0.0316 mg/kg, po treated once daily on days 18 to 22 and 25 to 28; conditions: in vivo, 264 h
Rattus norvegicus [21] = test: Antiinflammatory activity against adjuvant-induced arthritis in Lewis Wistar rat assessed as change in 11 day edema volume in adjuvant injected foot at 0.0316 mg/kg, po treated […]; assay type: functional
Rattus norvegicus [22] = test: Antiinflammatory activity against adjuvant-induced arthritis in Lewis Wistar rat assessed as change in 11 day edema volume in adjuvant uninjected foot at 0.0031 mg/kg, po […]; assay type: functional
Rattus norvegicus [23] = test: Antiinflammatory activity against adjuvant-induced arthritis in Lewis Wistar rat assessed as change in 11 day edema volume in adjuvant injected foot at 0.0031 mg/kg, po treated once daily on days 18 to 22 and […]; assay type: functional; method in brief: as §2
Rattus norvegicus [24] = test: Antiinflammatory activity against adjuvant-induced arthritis in Lewis Wistar rat assessed as change in 11 day edema volume in adjuvant uninjected foot at 0.0316 mg/kg, po treated once daily on days 18 to 22 and […]; assay type: functional; method in brief: as §2
Rattus norvegicus [25] = test: Toxicity in adjuvant-induced arthritis Lewis Wistar rat model assessed as change in 11 day weight at 0.0031 mg/kg, po treated once daily on days 18 to 22 and 25 to 28; conditions: in vivo, 264 h
Rattus norvegicus [26] = test: Antiinflammatory activity against adjuvant-induced arthritis in Lewis Wistar rat assessed as change in 11 day edema volume in adjuvant injected foot at 31.6 mg/kg, po treated […]; assay type: functional
Rattus norvegicus [27] = test: Antiinflammatory activity against adjuvant-induced arthritis in Lewis Wistar rat assessed as change in 11 day edema volume in adjuvant injected foot at 10 mg/kg, po treated once daily on days 18 to 22 and […]; assay type: functional; method in brief: as §2
Rattus norvegicus [28] = test: Antiinflammatory activity in fasted male rat assessed as decrease in carrageenan-induced pleural fluid at 20 mg/kg, po after 5 hrs by Evans blue carrageenan pleural effusion assay relative to control; assay type: functional; method in brief: as §1
Rattus norvegicus [29] = test: Antiinflammatory activity in fasted male rat assessed as decrease in carrageenan-induced pleural fluid at 2 mg/kg, po after 5 hrs by Evans blue carrageenan pleural effusion assay relative to control; assay type: functional; method in brief: as §1
Rattus norvegicus [30] = test: Antiinflammatory activity against adjuvant-induced arthritis in Lewis Wistar rat assessed as change in 11 day edema volume in adjuvant uninjected foot at 10 mg/kg, po […]; assay type: functional
Rattus norvegicus [31] = test: Toxicity in adjuvant-induced arthritis Lewis Wistar rat model assessed as change in 11 day weight at 31.6 mg/kg, po treated once daily on days 18 to 22 and 25 to 28; conditions: in vivo, 264 h
Rattus norvegicus [32] = test: Toxicity in adjuvant-induced arthritis Lewis Wistar rat model assessed as change in 11 day weight at 10 mg/kg, po treated once daily on days 18 to 22 and […]; assay type: organism-based; design: dose 10 mg/kg, route oral; conditions: in vivo, 264 h; method in brief: as §2
Rattus norvegicus [33] = test: Antiinflammatory activity against adjuvant-induced arthritis in Lewis Wistar rat assessed as change in 11 day edema volume in adjuvant uninjected foot at 31.6 mg/kg, po treated once daily on days 18 to 22 and […]; assay type: functional; method in brief: as §2

Compound: O=C(c1ccccc1)c1cccc2c1NCC2
- inhibition in vivo at 10 mg/kg (Rattus norvegicus [1]): 14.5%
- inhibition in vivo at 50 mg/kg (Rattus norvegicus [2]): 35.5%

Compound: O=C(O)c1cccc2c1NCC2
- inhibition in vivo at 100 mg/kg (Rattus norvegicus [3]): 12.6%

Compound: O=C1Nc2c(cccc2C(=O)c2ccccc2)C1=O
- inhibition in vivo at 316 mg/kg (Rattus norvegicus [4]): 18.4%

Compound: O=C(c1ccccc1)c1cccc2cc[nH]c12
- Drug recovery (Liver microsome): 16%

Compound: O=C(c1cccc2c1NCC2)[14c]1[14cH][14cH][14cH][14cH][14cH]1
- Drug recovery (Liver microsome): 49%

Compound: CCOC(=O)Cc1cccc(C(=O)c2ccccc2)c1N
- Activity (Rattus norvegicus [5]): 11 g
- Activity (Rattus norvegicus [6]): -0.6 mL
- Activity (Rattus norvegicus [7]): 0.6 mL
- Activity (Rattus norvegicus [8]): 10 g
- Activity (Rattus norvegicus [9]): -0.1 mL
- fold change (FC) (Rattus norvegicus [10]): 10.9
- Activity (Rattus norvegicus [11]): 13 g
- inhibition in vivo at 4 mg/kg (Rattus norvegicus [12]): 37.3%
- Activity (Rattus norvegicus [13]): 0.4 mL
- fold change (FC) (Rattus norvegicus [14]): 5.1
- Activity (Rattus norvegicus [15]): 0.1 mL
- inhibition in vivo at 0.8 mg/kg (Rattus norvegicus [16]): 26.9%
- Activity (Rattus norvegicus [17]): -0.1 mL

Compound: O=C1Cc2cccc(C(=O)c3ccccc3)c2N1
- inhibition in vivo at 60 mg/kg (Rattus norvegicus [18]): 11.1%
- inhibition in vivo at 300 mg/kg (Rattus norvegicus [19]): 17.5%

Compound: Nc1c(CC(=O)[O-])cccc1C(=O)c1ccccc1.[Na+] [AMFENAC SODIUM]
- Activity (Rattus norvegicus [20]): 6 g
- Activity (Rattus norvegicus [21]): 0.2 mL
- Activity (Rattus norvegicus [8]): 3 g
- Activity (Rattus norvegicus [9]): -0.3 mL
- fold change (FC) (Rattus norvegicus [10]): 14.2
- Activity (Rattus norvegicus [22]): 0.6 mL
- inhibition (INH) (Rattus norvegicus [12]): 33.3%
- Activity (Rattus norvegicus [23]): 0.2 mL
- fold change (FC) (Rattus norvegicus [14]): 23.9
- Activity (Rattus norvegicus [15]): -0.2 mL
- inhibition (INH) (Rattus norvegicus [16]): 11.1%
- Activity (Rattus norvegicus [24]): 0.4 mL
- Activity (Rattus norvegicus [25]): 12 g

Compound: Nc1c(CC(=O)O)cccc1C(=O)c1ccccc1 [AMFENAC]
- inhibition in vivo at 4 mg/kg (Rattus norvegicus [12]): 33.8%
- inhibition in vivo at 0.8 mg/kg (Rattus norvegicus [16]): 10.3%

Compound: CC(=O)Oc1ccccc1C(=O)O [ASPIRIN]
- inhibition in vivo at 316 mg/kg (Rattus norvegicus [4]): 31.6%

Compound: CCCCC1C(=O)N(c2ccccc2)N(c2ccccc2)C1=O [PHENYLBUTAZONE]
- Activity (Rattus norvegicus [26]): -0.9 mL
- inhibition in vivo at 10 mg/kg (Rattus norvegicus [1]): 10.5%
- Activity (Rattus norvegicus [6]): -0.3 mL
- inhibition in vivo at 100 mg/kg (Rattus norvegicus [3]): 31%
- Activity (Rattus norvegicus [8]): 8 g
- Activity (Rattus norvegicus [9]): 0.4 mL
- Activity (Rattus norvegicus [11]): 8 g
- Activity (Rattus norvegicus [27]): -0.5 mL
- inhibition in vivo at 20 mg/kg (Rattus norvegicus [28]): 19.4%
- Activity (Rattus norvegicus [15]): 0.4 mL
- Activity (Rattus norvegicus [17]): 0 mL
- inhibition in vivo at 2 mg/kg (Rattus norvegicus [29]): 0%
- Activity (Rattus norvegicus [30]): -0.2 mL
- Activity (Rattus norvegicus [31]): 26 g
- Activity (Rattus norvegicus [32]): 20 g
- Activity (Rattus norvegicus [33]): -0.4 mL
- inhibition in vivo at 50 mg/kg (Rattus norvegicus [2]): 24.2%
